Assay [1] in a line: Inhibition of Plasmodium falciparum falcipain-2 expressed in Escherichia coli. In a few lines:
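Recombinant E. coli-expressed, refolded enzyme at 0.25 nM in 100 mM sodium acetate pH 5.5, 500 μM CHAPS, 10 mM DTT, DMSO ≤1%. Substrate H-D-Val-Leu-Arg-AFC at 30 μM final. Inhibitor dilutions mixed with substrate, enzyme added last; fluorescence followed 1 h at room temperature. IC50 from percent activity versus concentration.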

Assay [2] is described as follows: Inhibition of Plasmodium falciparum falcipain-3 expressed in Escherichia coli. In a few lines:
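Refolded recombinant enzyme from E. coli, 2 nM, in 100 mM sodium acetate pH 5.5 with 500 μM CHAPS and 10 mM DTT, DMSO up to 1%. H-D-Val-Leu-Arg-AFC at 150 μM final. Reaction started by enzyme addition; fluorescence monitored 1 h at room temperature. IC50 derived from percent activity plotted against inhibitor concentration.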

The structures appear in SMILES notation.

Turning to `CC(C)CN(NC(=O)c1csc(-c2ccccc2)n1)c1nc(C#N)ncc1Br`, the IC50 came to 3 nM in assay [1] and 130 nM in assay [2].
For `CC(C)CN(NC(=O)OC(C)(C)C)c1nc(C#N)ncc1Br` the same measures were 3 nM and 92 nM.
For the molecule `C[C@@H]1CCC[C@H]1N(NC(=O)OC(C)(C)C)c1nc(C#N)ncc1Br` (relative stereo), the IC50 in assay [1] was 3 nM; in assay [2], 6 nM.
On to `CC(C)(C)OC(=O)NN(Cc1ccccc1)c1nc(C#N)ncc1Br`, for which the IC50 in assay [1] worked out at 17 nM; in assay [2], 347 nM.
Regarding `CC(C)CN(NC(=O)c1ccnc2ccccc12)c1nc(C#N)ncc1Cl`, the results for the IC50 in assay [1] and in assay [2] were 1 nM and 44 nM, respectively.
The like results for `Cc1nc(-c2ccc(C(=O)NN(CC(C)C)c3nc(C#N)ncc3Br)cc2)cs1` were, in that order, 0.8 nM and 164 nM.
The like results for `CC(C)CN(NC(=O)C1(c2ccccc2)CC1)c1nc(C#N)ncc1Br` were, in that order, 6 nM and 102 nM.
Take `CC(C)CN(NC(=O)c1cc(-c2ccccc2)no1)c1nc(C#N)ncc1Br`: the IC50 in assay [1] came to 10 nM; in assay [2], 359 nM.
For `CC(C)CN(NC(=O)c1cccc2c1C(=O)c1ccccc1-2)c1nc(C#N)ncc1Br` the same measures were 25 nM and 831 nM.
The like results for `CC(C)CN(NC(=O)OC(C)(C)C)c1ccnc(C#N)n1` were, in that order, 60 nM and 870 nM.
Regarding `CC(C)(C)OC(=O)NN(CC1CCCCC1)c1nc(C#N)ncc1Br`, the IC50 in assay [1] amounted to 24 nM; in assay [2] it was 146 nM.
For `CC(C)CN(NC(=O)c1ccc2ccccc2n1)c1nc(C#N)ncc1Cl` the same measures were 6 nM and 254 nM.
Take `CC(C)CN(NC(=O)OC(C)(C)C)c1nccc(C#N)n1`: the IC50 in assay [1] amounted to 196 nM; in assay [2], 3570 nM.
As for `CC(C)CN(NC(=O)c1cc2cc(OCc3ccccc3)ccc2[nH]1)c1nc(C#N)ncc1Br`, the IC50 is 103 nM in assay [1] and 4650 nM in assay [2].
For `C[C@H]1CCC[C@H]1N(NC(=O)OC(C)(C)C)c1nc(C#N)ncc1Br` (relative stereo) the same measures were 58 nM and 407 nM.
As to `COc1ccc(-c2cc(C(=O)NN(CC(C)C)c3nc(C#N)ncc3Br)no2)cc1`, the IC50 in assay [1] came to 4 nM; in assay [2] it was 692 nM.
The like results for `CC(C)CN(NC(=O)c1ccc2[nH]cnc2c1)c1nc(C#N)ncc1Cl` were, in that order, 0.5 nM and 93 nM.
For the molecule `CC(C)CN(NC(=O)OC(C)(C)C)c1cc(C#N)ncn1`, the half-inhibitory concentration (IC50) in assay [1] and in assay [2] was greater than 10000 nM each time.
`CC1(CN(NC(=O)OC(C)(C)C)c2nc(C#N)ncc2Br)CCCCC1`: the half-maximal inhibitory concentration (IC50) in assay [1] amounted to 25 nM; in assay [2], 121 nM.
As to `Cc1nc(-c2ccccc2)ncc1C(=O)NN(CC(C)C)c1nc(C#N)ncc1Br`, the IC50 was 2 nM in assay [1] and 165 nM in assay [2].
For `CC(C)(C)OC(=O)NN(CC1CCCO1)c1nc(C#N)ncc1Br` (stereo unspecified) the same measures were 14 nM and 112 nM.
With `CC(C)CN(NC(=O)c1ccc(-n2ccc(C(F)(F)F)n2)cc1)c1nc(C#N)ncc1Cl`, the IC50 in assay [1] stood at 2 nM; in assay [2], 144 nM.
The like results for `CC(C)(C)OC(=O)NN(CCC1CCCC1)c1nc(C#N)ncc1Br` were, in that order, 64 nM and 504 nM.
For `CC(C)(C)OC(=O)NN(CC1CCCC1)c1nc(C#N)ncc1Br` the same measures were 1 nM and 10 nM.
The like results for `CC(C)CN(NC(=O)c1cnc2ccccc2c1)c1nc(C#N)ncc1Cl` were, in that order, 1 nM and 126 nM.
Take `CC(C)(C)OC(=O)NN(c1nc(C#N)ncc1Br)C1CCCC1`: the values for the 50% inhibitory concentration (IC50) in assay [1] and in assay [2] were 9 nM and 56 nM, respectively.
For `CC(C)CN(NC(=O)c1ccc2occc2c1)c1nc(C#N)ncc1Br` the same measures were 0.7 nM and 69 nM.
For `Cc1c(-c2ccccc2Cl)noc1C(=O)NN(CC(C)C)c1nc(C#N)ncc1Cl` the same measures were 100 nM and 571 nM.
